The subject of data set [1] is Salmonella enterica subsp. enterica serovar Newport. Description: Inhibition of oxygen consumption in Salmonella newport clinical isolate at 25 uM after 35 mins by Gilson Clarke oxygraph analysis. The format is functional. In a few lines:
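Cells were held 35 min at 37 °C with peptide at the stated concentration. Respiration rate over the next 5 min was measured polarographically with a Clark electrode oxygraph at 37 °C. Results are percent of a peptide-free control; three independent experiments, mean ± SD.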

Data set [2] is described as follows: Stability of the compound at 200 uM after overnight incubation by spot on lawn method in the presence of chymotrypsin. Type of data set: ADME.
The nature of data set [3]: Stability of the compound at 150 uM after 30 mins by RP-HPLC analysis in the presence of pepsin. Type of data set: ADME. The conditions noted are these: 0.5 h. In a few lines:
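Peptide (150 µM) was incubated at 37 °C with pepsin (4% w/w) in 0.1 N HCl. Aliquots taken at 0 and 30 min were quenched into 0.1 N NaOH/70% methanol and centrifuged. Supernatant was analysed by C18 RP-HPLC (15–50% isopropanol/water, 0.05% TFA, 35 min, UV 220 nm). Fragments were identified by MALDI-TOF.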

Data set [4] can be described thus: Bactericidal activity against Salmonella choleraesuis ATCC 10708 after 24 hrs. The format is functional, Salmonella enterica subsp. enterica serovar Choleraesuis. The conditions noted are these: Salmonella enterica, ATCC 10708, 24 h. In a few lines:
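MBC: 10 μL from each clear well of the 24 h, 37 °C LB broth MIC plate spread on LB agar, incubated 24 h at 37 °C; MBC = lowest concentration with no growth on the plate.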

Data set [5] deals with Salmonella enteritidis. Description: Bactericidal activity against Salmonella enteritidis ATCC P76 after 24 hrs by liquid growth inhibition assay. Type of data set: functional, Salmonella enterica subsp. enterica serovar Enteritidis. The conditions noted are these: Salmonella enterica, ATCC P76, 24 h.
Data set [6] deals with Salmonella typhimurium. Description: Bactericidal activity against Salmonella Typhimurium ATCC 13311 after 24 hrs. The format is functional, Salmonella enterica subsp. enterica serovar Typhimurium. Conditions: Salmonella enterica, ATCC 13311, 24 h. The gist of the method: (§1)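 For MBC, 10 µL from each clear well of the 24 h, 37 °C LB broth-dilution plate was spread on LB agar and incubated 24 h at 37 °C. MBC was the lowest concentration giving no growth on agar.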

Data set [7] is described as follows: Bactericidal activity against Salmonella newport clinical isolate after 24 hrs. The format is functional, Salmonella enterica subsp. enterica serovar Newport. Conditions: Salmonella enterica. In a few lines:
as §1

A further data set has as its system Enterococcus faecalis. Description: Antibacterial activity against Enterococcus faecalis ATCC 19433. The format is functional, organism-based.
The subject of a further data set is Staphylococcus aureus. As to the kind of experiment: Antibacterial activity against Staphylococcus aureus ATCC 6538. Type of data set: functional, organism-based.
Data set [8] relates to Escherichia coli. As to the kind of experiment: Antibacterial activity against Escherichia coli MC4100 up to 250 uM after 24 hrs by liquid growth inhibition assay. Type of data set: functional, organism-based. The gist of the method:
(§2)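 Liquid broth microdilution in LB. Peptide stocks were made in 20% methanol/water (1 or 2.5 mM), then serially doubled in water to final 0.01–100 or 0.5–250 µM. Inoculum was diluted to OD620 0.02–0.05. Plates ran 24 h at 37 °C and were read at OD620. MIC was the lowest concentration giving 100% growth inhibition (0.05 AU). Triplicate wells, three repeat experiments.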

Data set [9] has as its system Escherichia coli. Description: Antibacterial activity against Escherichia coli DH5alpha up to 250 uM after 24 hrs by liquid growth inhibition assay. Type of data set: functional, organism-based. Conditions: DH5[alpha]. In a few lines: as §2
Data set [10] in a line: Antibacterial activity against Salmonella choleraesuis ATCC 10708 after 24 hrs by liquid growth inhibition assay. Type of data set: functional, Salmonella enterica subsp. enterica serovar Choleraesuis. The conditions noted are these: Salmonella enterica, ATCC 10708, 24 h.
For a further data set, the system named is Salmonella paratyphi. As to the kind of experiment: Antibacterial activity against Salmonella paratyphi up to 250 uM after 24 hrs by liquid growth inhibition assay. Conditions: Salmonella enterica subsp. enterica serovar Paratyphi A. The format is functional, organism-based.
The subject of data set [11] is Salmonella enterica subsp. enterica serovar Montevideo. As to the kind of experiment: Antibacterial activity against Salmonella montevideo 20 up to 250 uM after 24 hrs by liquid growth inhibition assay. The format is functional. The gist of the method:
as §2

The nature of data set [12]: Antibacterial activity against Salmonella heidelberg ATCC 8326 after 24 hrs by liquid growth inhibition assay. Type of data set: functional, Salmonella enterica subsp. enterica serovar Heidelberg. Conditions: Salmonella enterica, ATCC 8326, 24 h. The gist of the method:
as §2

Data set [13] has as its system Salmonella typhimurium. Description: Antibacterial activity against Salmonella Typhimurium ATCC 13311 after 24 hrs by liquid growth inhibition assay. The conditions noted are these: Salmonella enterica, ATCC 13311, 24 h. The format is functional, Salmonella enterica subsp. enterica serovar Typhimurium. In a few lines: as §2
Data set [14] has as its system Salmonella typhimurium. As to the kind of experiment: Antibacterial activity against Salmonella Typhimurium AFLB 25 after 24 hrs by liquid growth inhibition assay. Conditions: Salmonella enterica, AFLB 25, 24 h. The format is functional, Salmonella enterica subsp. enterica serovar Typhimurium. In a few lines:
as §2

The subject of data set [15] is Salmonella enteritidis. Description: Antibacterial activity against Salmonella enteritidis AFLB 81 up to 250 uM after 24 hrs by liquid growth inhibition assay. Type of data set: functional, organism-based. The conditions noted are these: Salmonella enterica subsp. enterica serovar Enteritidis. The gist of the method: as §2
For data set [16], the system named is Salmonella enteritidis. Description: Antibacterial activity against Salmonella enteritidis AFLB 41 up to 250 uM after 24 hrs by liquid growth inhibition assay. The format is functional, organism-based. Conditions: Salmonella enterica subsp. enterica serovar Enteritidis. In a few lines: as §2
Data set [17] deals with Salmonella enteritidis. Description: Antibacterial activity against Salmonella enteritidis AFLB 11 up to 250 uM after 24 hrs by liquid growth inhibition assay. Type of data set: functional, organism-based. Conditions: Salmonella enterica subsp. enterica serovar Enteritidis. The gist of the method: as §2
Data set [18] deals with Salmonella enteritidis. As to the kind of experiment: Antibacterial activity against Salmonella enteritidis ATCC 13076 up to 250 uM after 24 hrs by liquid growth inhibition assay. The conditions noted are these: Salmonella enterica subsp. enterica serovar Enteritidis. The format is functional, organism-based. In a few lines: as §2
In data set [19] the test system is Salmonella enteritidis. Description: Antibacterial activity against Salmonella enteritidis PT8 after 24 hrs by liquid growth inhibition assay. Type of data set: functional, Salmonella enterica subsp. enterica serovar Enteritidis. The conditions noted are these: Salmonella enterica, PT8, 24 h. In a few lines:
as §2

Data set [20] is described as follows: Antibacterial activity against Salmonella newport clinical isolate after 24 hrs by liquid growth inhibition assay. Type of data set: functional, Salmonella enterica subsp. enterica serovar Newport. Conditions: Salmonella enterica. The gist of the method:
as §2

Data set [21] is described as follows: Cytotoxicity against human MDA-MB-435 cells assessed as cell viability at 0.3 to 100 uM after 24 hrs by MTT assay. Type of data set: cell-based. Conditions: read-out: Activity. In a few lines:
(§3)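 MTT assay. MDA-MB-435 cells were kept in RPMI 1640 and MCF7 cells in DMEM, both with 10% FBS, penicillin and streptomycin, at 37 °C and 5% CO2. Cells were seeded at 1×10^4/well and grown 24 h. Samples came from 1 mM stocks in 10% DMSO/water, twofold diluted to 0.3125–100 µM, and applied for 24 h. MTT (5 mg/mL) was added for 3.5 h, then DMSO solubilization and A570. Viability is relative to untreated cells; triplicate, mean.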
For orientation: Formazan colour is commonly taken as a measure of viable cells.

The nature of data set [22]: Cytotoxicity against human MCF7 cells assessed as cell viability at 0.3 to 100 uM after 24 hrs by MTT assay. The format is cell-based. The conditions noted are these: read-out: Activity. The gist of the method:
as §3

Data set [23] in a line: Thermostability in boiling water after 3 hrs. The conditions noted are these: buffer. The format is physicochemical.
Data set [24] in a line: Cytotoxicity against human MDA-MB-435 cells assessed as cell viability at 3 uM after 24 hrs by MTT assay. The format is cell-based. The conditions noted are these: read-out: Activity.
A short description of data set [25]: Cytotoxicity against human MCF7 cells assessed as cell viability at 3 uM after 24 hrs by MTT assay. The format is cell-based. The conditions noted are these: read-out: Activity.

Molecules are shown by their SMILES. ≈ marks a conversion by molar mass, not a printed value. Calls of active or inactive are those of the source. Positions of bridges follow the written chain, without caps; N, C: chain ends. Residues, ends and D or L forms follow the SMILES beside them.

As to `CC[C@H](C)[C@@H]1NC(=O)CNC(=O)[C@H](C(C)C)NC(=O)[C@H](Cc2ccccc2)NC(=O)[C@H](Cc2ccc(O)cc2)NC(=O)[C@@H]2CCC(=O)NCC(=O)NCC(=O)N[C@@H](C)C(=O)N[C@@H](CSSC[C@@H](C(=O)O)NC(=O)[C@H](Cc3ccccc3)NC(=O)[C@H](CO)NC(=O)[C@H]([C@@H](C)CC)NC(=O)[C@@H]3CCCN3C(=O)[C@H]([C@@H](C)O)NC(=O)CNC1=O)C(=O)N[C@@H](Cc1cnc[nH]1)C(=O)N[C@@H](C(C)C)C(=O)N1CCC[C@H]1C(=O)N2` (GGACHVPEYFVGIGTPISFC-OH; disulfide 4-20; lactam N-8), in [1], the inhibition result is “Active”. Besides, the Stability result was “Unstable” in [2], “Unstable” in data set [3] and “Stable” in data set [23]. Moreover, the MBC in [4] is 125 µM (≈ 254 µg/mL); in the data set with Salmonella enteritidis [5], 125 µM (≈ 254 µg/mL); against Salmonella typhimurium [6] it was 125 µM (≈ 254 µg/mL); in data set [7] it was 31.2 µM (≈ 63.6 µg/mL). The outcome (in the data set on Enterococcus faecalis; with Staphylococcus aureus; in the data set with Escherichia coli [8]; in the data set on Escherichia coli [9]; in the data set with Salmonella paratyphi; in data set [11]) was inactive. Moreover, the result in the data set with Salmonella enteritidis [15], in the data set with Salmonella enteritidis [16], in the data set on Salmonella enteritidis [17] and in the data set with Salmonella enteritidis [18] was inactive. In addition, the MIC in [10] stood at 90 µM (≈ 183 µg/mL); in data set [12] it was 83 µM (≈ 169 µg/mL); against Salmonella typhimurium [13], 75 µM (≈ 153 µg/mL); against Salmonella typhimurium [14] it was 85 µM (≈ 173 µg/mL); in the data set with Salmonella enteritidis [19], 80 µM (≈ 163 µg/mL); in [20] it was 25 µM (≈ 50.9 µg/mL). For the same molecule, the viability at 24 h, up to 100 µM in data set [21] and in data set [22] was > 90% throughout.
Regarding `COc1cccc2c1C(=O)c1c(O)c3c(c(O)c1C2=O)C[C@@](O)(C(=O)CO)C[C@@H]3O[C@H]1C[C@H](N)[C@H](O)[C@H](C)O1` [DOXORUBICIN], the viability at 24 h, 3 µM in [24] and in data set [25] was 20% each time.

Usually MBC stands for the smallest concentration meeting the test's criterion for killing. The term MIC denotes the smallest concentration in the dilution series that meets the test's criterion for growth inhibition.

Values taken from ChEMBL document CHEMBL1944538, “Synthetic peptides derived from the sequence of a lasso peptide microcin J25 show antibacterial activity” (Bioorg Med Chem, 2012).
